From ChEMBL document CHEMBL1221249, “Synthesis and in vitro binding studies of piperazine-alkyl-naphthamides: impact of homology and sulphonamide/carboxamide bioisosteric replacement on the affinity for 5-HT1A, alpha2A, D4.2, D3 and D2L receptors” (Bioorg Med Chem Lett, 2010)

How the values were obtained:
[1] = molecular target: D(3) dopamine receptor (Rattus norvegicus) (UniProt P19020); test: Displacement of [3H]-spiperone from rat D3 receptor after 60 mins
D(3) dopamine receptor = D(3) dopamine receptor (Rattus norvegicus, UniProt P19020); test: Displacement of [3H]spiperone from rat dopamine D3 receptor after 60 mins
D(3) dopamine receptor, sequence (P19020 whole entry): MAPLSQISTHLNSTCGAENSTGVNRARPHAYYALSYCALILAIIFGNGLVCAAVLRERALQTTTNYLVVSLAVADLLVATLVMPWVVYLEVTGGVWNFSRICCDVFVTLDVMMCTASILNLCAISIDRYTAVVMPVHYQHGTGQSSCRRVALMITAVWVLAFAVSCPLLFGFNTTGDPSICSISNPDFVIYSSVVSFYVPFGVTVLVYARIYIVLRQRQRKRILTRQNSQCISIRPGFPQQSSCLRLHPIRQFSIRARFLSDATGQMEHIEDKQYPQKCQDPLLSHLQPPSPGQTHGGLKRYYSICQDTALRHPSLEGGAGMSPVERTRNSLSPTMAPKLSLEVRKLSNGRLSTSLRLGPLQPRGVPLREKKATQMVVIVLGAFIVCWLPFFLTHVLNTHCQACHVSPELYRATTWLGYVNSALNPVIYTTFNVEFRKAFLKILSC

D(2) dopamine receptor [2] = molecular target: T1, D(2) dopamine receptor (Homo sapiens, UniProt P14416); test: Displacement of [3H]spiperone from human D2L receptor after 60 mins
T1 sequence (P14416 whole entry): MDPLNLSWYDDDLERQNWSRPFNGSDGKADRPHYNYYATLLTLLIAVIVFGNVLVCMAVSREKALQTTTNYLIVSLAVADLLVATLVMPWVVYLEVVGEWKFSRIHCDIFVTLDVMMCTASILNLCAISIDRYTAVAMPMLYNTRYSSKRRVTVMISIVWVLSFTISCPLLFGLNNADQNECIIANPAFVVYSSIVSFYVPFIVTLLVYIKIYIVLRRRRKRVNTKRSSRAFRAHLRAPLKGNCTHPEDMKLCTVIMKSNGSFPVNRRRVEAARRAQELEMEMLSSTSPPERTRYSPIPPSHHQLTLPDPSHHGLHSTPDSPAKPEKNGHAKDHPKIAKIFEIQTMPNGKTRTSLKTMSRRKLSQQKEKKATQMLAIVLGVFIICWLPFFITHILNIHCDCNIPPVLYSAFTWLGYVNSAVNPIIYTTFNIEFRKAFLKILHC
Outline: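 Cloned human D2L receptor membranes from transfected cells were incubated 60 min at 27 °C with [3H]-spiperone (0.2 nM). Buffer was 50 mM Tris-HCl pH 7.4 with 10 mM MgCl2 and 1 mM EDTA, and haloperidol (10 µM) defined non-specific binding. Bound radioactivity was collected on 0.3% PEI-soaked GF/C filters and measured by scintillation counting.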

[3] = molecular target: 5-hydroxytryptamine receptor 1A (Homo sapiens) (UniProt P08908); test: Displacement of [3H]8-OH-DPAT from human 5-HT1A receptor after 60 mins
5-hydroxytryptamine receptor 1A (Homo sapiens), sequence (P08908 whole entry, looked up): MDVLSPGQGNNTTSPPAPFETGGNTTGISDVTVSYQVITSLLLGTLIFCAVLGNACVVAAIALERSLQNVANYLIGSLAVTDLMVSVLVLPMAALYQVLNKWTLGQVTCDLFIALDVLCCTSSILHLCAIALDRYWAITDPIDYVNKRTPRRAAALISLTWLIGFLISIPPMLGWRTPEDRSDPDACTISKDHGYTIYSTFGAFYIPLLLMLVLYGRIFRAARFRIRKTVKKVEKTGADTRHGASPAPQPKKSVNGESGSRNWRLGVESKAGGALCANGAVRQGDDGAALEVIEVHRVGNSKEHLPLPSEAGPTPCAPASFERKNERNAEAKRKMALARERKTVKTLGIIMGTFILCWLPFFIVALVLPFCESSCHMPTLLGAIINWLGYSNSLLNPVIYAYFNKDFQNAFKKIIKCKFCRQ

[4] = molecular target: D(4) dopamine receptor (Homo sapiens) (UniProt P21917); test: Displacement of [3H]-YM-09151-2 from human D4.2 receptor after 60 mins
D(4) dopamine receptor (Homo sapiens), sequence (P21917 whole entry, looked up): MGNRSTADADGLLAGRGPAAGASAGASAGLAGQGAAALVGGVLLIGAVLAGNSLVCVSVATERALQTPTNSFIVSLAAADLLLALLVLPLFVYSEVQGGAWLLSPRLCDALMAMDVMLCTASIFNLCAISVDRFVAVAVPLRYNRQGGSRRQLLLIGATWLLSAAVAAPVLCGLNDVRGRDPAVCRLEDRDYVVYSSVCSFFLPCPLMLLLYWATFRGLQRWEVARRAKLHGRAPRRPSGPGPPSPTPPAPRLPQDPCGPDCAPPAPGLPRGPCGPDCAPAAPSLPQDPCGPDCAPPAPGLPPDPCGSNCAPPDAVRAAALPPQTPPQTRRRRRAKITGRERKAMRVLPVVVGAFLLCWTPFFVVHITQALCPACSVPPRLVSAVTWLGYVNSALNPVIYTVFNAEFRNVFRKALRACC

D(2) dopamine receptor [5] = molecular target: T1, D(2) dopamine receptor; test: Displacement of [3H]spiperone from human D2L receptor at 1 uM after 60 mins

Compound	Ki [1] [nM]	Ki (D(3) dopamine receptor) [nM]	Ki (D(2) dopamine receptor [2]) [nM]	Ki [3] [nM]	Ki [4] [nM]	inhibition (D(2) dopamine receptor [5]) [%]
COc1ccccc1N1CCN(CCNC(=O)c2ccc3ccccc3c2)CC1	66	113	890	–	–	–
COc1ccccc1N1CCN(CCCNS(=O)(=O)c2ccc3ccccc3c2)CC1	58.5	101	132	4.64	112	–
COc1ccccc1N1CCN(CCCCNC(=O)c2ccc3ccccc3c2)CC1	–	–	–	–	–	30
COc1ccccc1N1CCN(CCCCCNC(=O)c2ccc3ccccc3c2)CC1	13	9.36	254	11.1	54	–
COc1ccccc1N1CCN(CCNS(=O)(=O)c2ccc3ccccc3c2)CC1	56	348	–	5.19	24.4	44
COc1ccccc1N1CCN(CCCNC(=O)c2ccc3ccccc3c2)CC1	175	71	–	4.59	17.8	46

The next lines start with the values.

Ki [1] [nM]	Ki (D(3) dopamine receptor) [nM]	Ki (D(2) dopamine receptor [2]) [nM]	Ki [3] [nM]	Ki [4] [nM]	inhibition (D(2) dopamine receptor [5]) [%]	Compound
0.56	96	121	–	–	–	COc1ccccc1N1CCN(CCCCCCNC(=O)c2ccc3ccccc3c2)CC1
27.5	79	46.5	4.1	62	–	COc1ccccc1N1CCN(CCCCNS(=O)(=O)c2ccc3ccccc3c2)CC1
1.97	≤ 45	99	2.87	9.62	–	COc1ccccc1N1CCN(CCCCCCNS(=O)(=O)c2ccc3ccccc3c2)CC1
12.5	84	438	–	–	–	COc1ccccc1N1CCN(CCCCCNS(=O)(=O)c2ccc3ccccc3c2)CC1
